In ChEMBL document CHEMBL4033782, “Structural Modification of Natural Product Tanshinone I Leading to Discovery of Novel Nitrogen-Enriched Derivatives with Enhanced Anticancer Profile and Improved Drug-like Properties” (J Med Chem, 2018):
pIC50: −log10 of the molar value. Values after ≈ are worked out from the molar mass of the structure shown.

Assays:
HCT-116 [1] = assay: Induction of apoptosis in human HCT116 cells pretreated with Z-VAD-FMK pan-caspase inhibitor for 1 hr assessed as early apoptotic cells at 2 uM after 48 hrs by Annexin V-FITC/propidium iodide staining-based FACS analysis (reference value: 1.34%); assay type: functional; set-up: scale not given: the % may be the effect or the level left
[2] = Tmax in Sprague-Dawley rat at 3.0 mg/kg, po; assay type: ADME, organism-based; conditions: in vivo
In short: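 Male SD rats dosed orally at 3.0 mg/kg in DMSO/Tween 80/normal saline; plasma profile gives T1/2, Cmax, Tmax, AUC, MRT; F from comparison with 1.0 mg/kg i.v. dosing.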

HCT-116 [3] = assay: Induction of apoptosis in human HCT116 cells pretreated with Z-VAD-FMK pan-caspase inhibitor for 1 hr assessed as late apoptotic cells at 1 uM after 48 hrs by Annexin V-FITC/propidium iodide staining-based FACS analysis (reference value: 3.15%); assay type: functional; set-up: scale not given: the % may be the effect or the level left
Mus musculus = assay: Toxicity in BALB/C nude mouse xenografted with human HCT116 cells assessed as body weight loss at 10 mg/kg, iv once daily for 14 days starting on day 14 post tumor implantation measured every 4 days during compound dosing; assay type: organism-based; conditions: in vivo
In short: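 Male BALB/c nude mice (18–20 g) with subcutaneous HCT116 implants in right axilla; treatment from day 14 once tumors exceeded 100 mm3, randomized (6/treated, 10/control group); 10 mg/kg i.v. or 30 mg/kg i.p. daily for 14 days in 1% DMSO/saline; 5-FU 15 mg/kg as reference; body weight tracked, mean ± SD of 6 mice.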

HCT-116 [4] = assay: Induction of apoptosis in human HCT116 cells pretreated with Z-VAD-FMK pan-caspase inhibitor for 1 hr assessed as early apoptotic cells at 0.5 uM after 48 hrs by Annexin V-FITC/propidium iodide staining-based FACS analysis (reference value: 1.34%); assay type: functional; set-up: scale not given: the % may be the effect or the level left
[5] = Half life in human liver microsomes at 0.1 uM up to 60 mins by LC-MS/MS analysis; assay type: ADME, microsome
In short: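 Compound at 0.1 μM final (0.01% DMSO, 0.005% BSA) incubated at 37 °C with human, rat or mouse liver microsomes (0.33 mg/mL protein) in 0.1 M Tris/HCl pH 7.4, with 5 mM MgCl2 and 1 mM NADPH. Samples taken at 0, 7, 17, 30 and 60 min, quenched by methanol precipitation, centrifuged, and parent measured by LC-MS/MS. T1/2 and Clint derived.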

[6] = Clearance in Sprague-Dawley rat at 1.0 mg/kg, iv; assay type: ADME, organism-based; conditions: in vivo
In short: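 Male SD rats dosed i.v. at 1.0 mg/kg or orally at 3.0 mg/kg. Vehicle is DMSO, Tween 80 and normal saline. Plasma concentration–time data give CL, Vss, T1/2, Cmax, Tmax, MRT, AUC and oral bioavailability F.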

HCT-116 [7] = assay: Induction of apoptosis in human HCT116 cells assessed as early apoptotic cells at 0.5 uM after 48 hrs by Annexin V-FITC/propidium iodide staining-based FACS analysis (reference value: 2.35%); assay type: functional
[8] = Antiproliferative activity against human HepG cells after 72 hrs by sulforhodamine B assay; assay type: functional, cell-based
In short: (§1)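 Cells grown in ATCC-specified medium with 10% heat-inactivated FBS, penicillin/streptomycin and 10 mM Hepes, at 37 °C under 5% CO2. Seeded, cultured overnight, then exposed to gradient concentrations for 72 h. Growth read by SRB staining; inhibition % = [1−(A450 treated/A450 control)]×100. IC50 obtained by the Logit method from independent experiments.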

HCT-116 [9] = assay: Antiproliferative activity against human HCT116 cells after 72 hrs by sulforhodamine B assay; assay type: functional, cell-based; conditions: HCT-116, 72 h; in short: as §1
[10] = Aqueous solubility of the compound in pH 7.5 Tris buffer after 24 hrs by HPLC method; assay type: physicochemical
[11] = Volume of distribution at steady state in Sprague-Dawley rat at 1.0 mg/kg, iv; assay type: ADME, organism-based; conditions: in vivo, read-out: Vdss
In short: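 Male SD rats given 1.0 mg/kg i.v. in DMSO/Tween 80/normal saline vehicle; plasma concentration–time profile used for clearance, Vss, MRT.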

KB = assay: Antiproliferative activity against human KB cells after 72 hrs by sulforhodamine B assay; assay type: functional, cell-based; in short: as §1

Compound: CCN(CC)CCCn1c2c(c3ccccc3c1=O)C(=O)C(=O)c1cc(C)oc1-2
- Activity (HCT-116 [1]): 11.88%
- Tmax [2]: 15 min
- Activity (HCT-116 [3]): 6.47%
- Activity (Mus musculus): Non-Toxic
- Activity (HCT-116 [4]): 1.53%
- half-life at 0.1 µM [5]: 89.5 min
- clearance [6]: 176 mL/min/kg
- Activity (HCT-116 [7]): 2.39%
- pIC50 [8]: 5.88
- pIC50 (HCT-116 [9]): 6.85
- solubility at 24 h [10]: 15.7 mg/mL (≈ 40.1 mM)
- Vd [11]: 7.98 L/kg
- pIC50 (KB): 6.92
